Assay [1] concerns Aedes albopictus AChE (Ae.bAChE). Kind of assay: AChE inhibition, Ellman assay, Ae.bAChE. The class given is biochemical. The settings on record: SR = IC50 of mosquito AChE/IC50 of An. gambiae. (In Ellman's method for cholinesterases, released thiocholine reacts with DTNB.)
Assay [2] relates to Musca domestica AChE (MdAChE). The class given is biochemical. Particulars: for SR MdAChE: SR = IC50 of agricultural insect AChE/IC50 of An.gAChE.
In assay [3] the test system is Anopheles quadrimaculatus AChE (An.qAChE). In words: AChE inhibition, Ellman assay, An.qAChE. It counts as biochemical. The settings on record: SR = IC50 of mosquito AChE/IC50 of An. gambiae.
The next assay relates to Ae. aegypti. In words: Topical toxicity bioassay, Ae. aegypti. The class given is in vivo, Aedes aegypti. Particulars: adult females, 24 hour mortality. Summed up:
(§1)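 Adult mosquitoes were chilled on ice for 3 min, then 200 nL of test compound in 95% ethanol was applied to the abdomen by handheld microapplicator. Five doses, ten insects each, repeated three times, with an ethanol-only negative control. Insects were held under netting with free access to sugar water.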

The test system of assay [4] is Plutella xylostella AChE (PxAChE). In words: AChE inhibition, Ellman assay, PxAChE. The settings on record: for SR PxAChE: SR = IC50 of agricultural insect AChE/IC50 of An.gAChE. It counts as biochemical.
For assay [5], the system named is Ostrinia nubilalis AChE (OnAChE). In words: AChE inhibition, Ellman assay, OnAChE. It counts as biochemical. Particulars: for SR OnAChE: SR = IC50 of agricultural insect AChE/IC50 of An.gAChE.
For assay [6], the system named is Diaphorina citri AChE (DcAChE). Kind of assay: AChE inhibition, Ellman assay, DcAChE. It counts as biochemical. Particulars: SR = IC50 of agricultural insect AChE/IC50 of An.gAChE.
In assay [7] the target is Drosophila melanogaster AChE (DmAChE) (Drosophila melanogaster, UniProt P07140). In words: AChE inhibition, Ellman assay, DmAChE. The class given is biochemical. The settings on record: for SR DmAChE: SR = IC50 of agricultural insect AChE/IC50 of An.gAChE.
Assay [8] relates to Culex quinquefasciatus AChE (CqAChE). Kind of assay: AChE inhibition, Ellman assay, CqAChE. It counts as biochemical. The settings on record: SR = IC50 of mosquito AChE/IC50 of An. gambiae.
A further assay relates to An. gambiae. In words: Topical toxicity bioassay, An. gambiae. It counts as in vivo, Anopheles gambiae. The settings on record: adult females, 24 hour mortality. A digest of the protocol:
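Anopheline adults, chilled on ice for 1 min, received 200 nL of test compound in 95% ethanol on the abdomen via handheld microapplicator. Five doses × ten insects, three repeats, plus an ethanol-only control. Sugar water was freely available under netting.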

Assay [9] concerns Anopheles albimanus AChE (An.aAChE). In words: AChE inhibition, Ellman assay, An.aAChE. Particulars: SR = IC50 of mosquito AChE/IC50 of An. gambiae. The class given is biochemical.
The target of assay [10] is Aedes aegypti AChE (Ae.aAChE) (Aedes aegypti, UniProt Q6A2E2). Kind of assay: AChE inhibition, Ellman assay, Ae.aAChE. It counts as biochemical. The settings on record: SR = IC50 of mosquito AChE/IC50 of An. gambiae.
A further assay relates to O. nubilalis. Kind of assay: Topical toxicity bioassay, O. nubilalis. The class given is in vivo, Ostrinia nubilalis. The settings on record: for SR (toxicity): Selectivity Ratio = O. nubilalis LD50/An. gambiae LD50; for LD50 (95% CI) O. nubilalis: topical, L2 larvae, 24 hour mortality. Summed up: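 Lepidopteran larvae were ice-chilled for 3 min before 1 μL of test compound in 95% ethanol was applied to the abdomen with a handheld microapplicator. Five doses, ten larvae per dose, done three times, with an ethanol-only negative control. Food substrate was provided in netted containers.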

The test system of assay [11] is Apis mellifera AChE (Ap.mAChE). In words: AChE inhibition, Ellman assay, Ap.mAChE. The class given is biochemical. Particulars: for SR Ap.mAChE: SR = IC50 of agricultural insect AChE/IC50 of An.gAChE.
A further assay has as its system Cu. quinquefasciatus. Kind of assay: Topical toxicity bioassay, Cu. quinquefasciatus. The class given is in vivo, Culex quinquefasciatus. The settings on record: adult females, 24 hour mortality. Summed up:
as §1

The subject of assay [12] is mosquito acetylcholinesterases. Kind of assay: AChE inhibition, statements across mosquito species. It counts as biochemical.

On to `CNC(=O)Oc1ccccc1OC(C)C` [Propoxur], for which the “SR Ae.bAChE” value in [1] amounted to 0.8. Besides, in assay [2], the “SR MdAChE” value is recorded as 0.3. In assay [3], the “SR An.qAChE” value came out at 1.0. In addition, in the assay with Ae. aegypti, the “LD50 (95% CI) Ae. aegypti” value is given as 3 (1–4) aA ng/mg. In addition, in [4], the “SR PxAChE” value is 7.5. The “SR PxAChE” value in assay [4] (listed as propoxur) amounted to 7. The “SR OnAChE” value in [5] turned out to be 15. In addition, the “SR DcAChE” value in [6] came out at 2. For the same molecule, the “SR DmAChE” value in assay [7] is 0.2. Also, the “SR CqAChE” value in assay [8] was found to be 1.1. The “LD50 (95% CI) An. gambiae” value in the assay with An. gambiae is recorded as 3 (2–4) aA ng/mg. For the same molecule, the “SR An.aAChE” value in [9] is 1.1. Moreover, in assay [10], the “SR Ae.aAChE” value is on record as 0.8. For the same molecule, in the assay on O. nubilalis, the “SR (toxicity)” value turned out to be 14 and the “LD50 (95% CI) O. nubilalis” value was 42 (34–49) cA ng/mg. In assay [11], the “SR Ap.mAChE” value came to 2. Besides, in the assay on Cu. quinquefasciatus, the “LD50 (95% CI) Cu. quinquefasciatus” value is on record as 8 (5–11) bA ng/mg.

With `CNC(=O)Oc1cccc2c1OC(C)(C)C2` [Carbofuran, carbofuran], the “SR Ae.bAChE” value in assay [1] is listed as 1.0. Further, the “SR An.qAChE” value in assay [3] is reported as 0.9. Further, the “fold more active than bendiocarb, within each mosquito species” value in assay [12] (IC50 ratio versus bendiocarb) is on record as “about 3 fold”. Moreover, in [12] (IC50 ratio versus propoxur), the “fold more potent than propoxur, within each mosquito species” value was “approximately 10 fold”. Also, in assay [8], the “SR CqAChE” value stood at 2.3. Also, the “SR An.aAChE” value in [9] is 1.2. In assay [10], the “SR Ae.aAChE” value came out at 0.9.

Turning to `CNC(=O)Oc1cccc2c1OC(C)(C)O2` [Bendiocarb, bendiocarb], the “SR Ae.bAChE” value in assay [1] was 0.8. Moreover, the “fold more potent than propoxur, MdAChE” value in assay [2] (IC50 ratio versus propoxur) stood at 2.6 fold. Moreover, the “SR MdAChE” value in [2] is recorded as 0.3. Moreover, in assay [3], the “SR An.qAChE” value turned out to be 0.8. In addition, the “LD50 (95% CI) Ae. aegypti” value in the assay on Ae. aegypti is recorded as 1 (0.5–3) aA ng/mg. Moreover, the “fold more potent than 1, PxAChE” value in assay [4] (IC50 ratio versus 1) came to 3 fold. The “fold more potent than 5, PxAChE” value in assay [4] (IC50 ratio, 100 μM value used for 5) is given as 461 fold. Besides, the “SR PxAChE” value in assay [4] is listed as 1.3; in assay [4] (listed as bendiocarb), not above 7. For the same molecule, the “fold more potent than 1, OnAChE” value in [5] (IC50 ratio versus 1) is given as 8 fold. For the same molecule, the “fold more potent than 5, OnAChE” value in assay [5] (IC50 ratio versus 5) amounted to 243 fold. Also, the “SR OnAChE” value in assay [5] is given as 2. For the same molecule, the “SR DcAChE” value in [6] came to 0.5. Besides, the “fold more potent than propoxur, DmAChE” value in assay [7] (IC50 ratio versus propoxur) was 3.9 fold. In addition, the “SR DmAChE” value in assay [7] stood at 0.2. For the same molecule, the “SR CqAChE” value in assay [8] came to 1.2. In addition, the “LD50 (95% CI) An. gambiae” value in the assay on An. gambiae was 2 (1–4) aA ng/mg. Further, in assay [9], the “SR An.aAChE” value was found to be 1.0. For the same molecule, the “SR Ae.aAChE” value in assay [10] came to 0.7. In addition, the “fold more toxic than 1, O. nubilalis” value in the assay with O. nubilalis (LD50 ratio versus 1) amounted to 24 fold. In addition, in the assay on O. nubilalis, the “SR (toxicity)” value is recorded as 2. Besides, the “LD50 (95% CI) O. nubilalis” value in the assay on O. nubilalis was 4 (2–6) aB ng/mg; with O. nubilalis (listed as bendiocarb), 4 ng/mg. The “fold difference in IC50 versus propoxur, Ap.mAChE” value in [11] (IC50 ratio versus propoxur) stood at 19 fold. Further, the “SR Ap.mAChE” value in assay [11] is 0.3. The “LD50 (95% CI) Cu. quinquefasciatus” value in the assay on Cu. quinquefasciatus is reported as 2 (1–4) aB ng/mg.

Source of the values: PMC4348351 (Pest management science, 2014).
